Assay [1] has as its system scald wounds in mice skin. The assay can be described thus: Scald wound repair in mouse skin. It is filed as in vivo. The conditions noted are these: 50 nM; for re-epithelialization rate: scald wound.
The test system of assay [2] is full-thickness injury skin wounds in mice. The assay is described as follows: Full-thickness injury skin wound healing in mice. In kind it is in vivo, mouse. In a few lines:
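Mice were anaesthetised with 1% pentobarbital sodium (0.1 ml/20 g) and given two round 8 × 8 mm dorsal skin wounds. Wounds were treated topically twice daily with 20 μl of vehicle, peptide (0.5, 5 or 50 nM) or EGF (50 nM). Residual wound area was measured from images as a percentage of initial area. New epidermis and granulation tissue thickness were measured from H&E sections on days 4 and 8. Six mice per group.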

B1: epidermal growth factor (protein, UniProt P01133 23-1207, looked up)
Pro-epidermal growth factor: PQHWSCPEGTLAGNGNSTCVGPAPFLIFSHGNSIFRIDTEGTNYEQLVVDAGVSVIMDFHYNEKRIYWVDLERQLLQRVFLNGSRQERVCNIEKNVSGMAINWINEEVIWSNQQEGIITVTDMKGNNSHILLSALKYPANVAVDPVERFIFWSSEVAGSLYRADLDGVGVKALLETSEKITAVSLDVLDKRLFWIQYNREGSNSLICSCDYDGGSVHISKHPTQHNLFAMSLFGDRIFYSTWKMKTIWIANKHTGKDMVRINLHSSFVPLGELKVVHPLAQPKAEDDTWEPEQKLCKLRKGNCSSTVCGQDLQSHLCMCAEGYALSRDRKYCEDVNECAFWNHGCTLGCKNTPGSYYCTCPVGFVLLPDGKRCHQLVSCPRNVSECSHDCVLTSEGPLCFCPEGSVLERDGKTCSGCSSPDNGGCSQLCVPLSPVSWECDCFPGYDLQLDEKSCAASGPQPFLLFANSQDIRHMHFDGTDYGTLLSQQMGMVYALDHDPVENKIYFAHTALKWIERANMDGSQRERLIEEGVDVPEGLAVDWIGRRFYWTDRGKSLIGRSDLNGKRSKIITKENISQPRGIAVHPMAKRLFWTDTGINPRIESSSLQGLGRLVIASSDLIWPSGITIDFLTDKLYWCDAKQSVIEMANLDGSKRRRLTQNDVGHPFAVAVFEDYVWFSDWAMPSVMRVNKRTGKDRVRLQGSMLKPSSLVVVHPLAKPGADPCLYQNGGCEHICKKRLGTAWCSCREGFMKASDGKTCLALDGHQLLAGGEVDLKNQVTPLDILSKTRVSEDNITESQHMLVAEIMVSDQDDCAPVGCSMYARCISEGEDATCQCLKGFAGDGKLCSDIDECEMGVPVCPPASSKCINTEGGYVCRCSEGYQGDGIHCLDIDECQLGEHSCGENASCTNTEGGYTCMCAGRLSEPGLICPDSTPPPHLREDDHHYSVRNSDSECPLSHDGYCLHDGVCMYIEALDKYACNCVVGYIGERCQYRDLKWWELRHAGHGQQQKVIVVAVCVVVLVMLLLLSLWGAHYYRTQKLLSKNPKNPYEESSRDVRSRRPADTEDGMSSCPQPWFVVIKEHQDLKNGGQPVAGEDGQAADGSMQPTSWRQEPQLCGMGTEQGCWIPVSSDKGSCPQVMERSFHMPSYGTQTLEGGVEKPHSLLSANPLWQQRALDPPHQMELTQ
modifications: Pro-epidermal growth factor
Regarding B1, in assay [1] (20 μl topical, day 12 after operation, n = 6 (vehicle 40 ± 4%)), the “regeneration rate of scald wounds” value is listed as 78 ± 5%. Also, the re-epithelialization rate is on record as 38 ± 3% in assay [1] (day 8, H&E staining, n = 6 (vehicle 15 ± 3%)) and “almost complete re-epithelialization” in assay [1] (day 12, H&E staining, n = 6 (vehicle 42 ± 2%)). For the same molecule, in assay [2] (50 nM, 20 μl topical twice a day, day 8 post-operation, n = 6 (vehicle 71 ± 3%)), the “skin wound healing rate” value is reported as 87 ± 2%. The “thickness of new epidermis” value is reported as 58 ± 2 μm in assay [2] (day 4, H&E staining, n = 6 (vehicle 119 ± 7)) and 38 ± 10 μm in assay [2] (day 8, H&E staining, n = 6 (vehicle 86 ± 7)). Further, the “thickness of granulation tissue” value in assay [2] (day 4, H&E staining, n = 6 (vehicle 505 ± 46)) is recorded as 317 ± 82 μm; in assay [2] (day 8, H&E staining, n = 6 (vehicle 982 ± 8)), 719 ± 54 μm.

(Values after PMC9273405 (Burns & Trauma, 2022).)
